Measured values: ChEMBL document CHEMBL3098013, “Novel pyrazole integrated 1,3,4-oxadiazoles: synthesis, characterization and antimicrobial evaluation” (2014)
In brackets after ≈: the same amount, converted by molar mass.

Tests used:
Format in all cases: functional
[1] = tested on: Aspergillus niger; experiment: Antimicrobial activity against Aspergillus niger MTCC 281 at 50 ug/ml after 48 hrs by disc diffusion method; details: MTCC 281, 48 h, read-out: DIZ
How it was run: (§1)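 Agar diffusion read-out is the diameter of the inhibition zone in mm. Each test was run in six replicates and reported as mean ± standard deviation, taken from at least three determinations.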

[2] = tested on: Aspergillus flavus; experiment: Antimicrobial activity against Aspergillus flavus MTCC 873 at 50 ug/ml after 48 hrs by disc diffusion method; details: MTCC 873, 48 h, read-out: DIZ; how it was run: as §1
[3] = tested on: Aspergillus niger; experiment: Antimicrobial activity against Aspergillus niger MTCC 281 at 100 ug/ml after 48 hrs by disc diffusion method; details: MTCC 281, 48 h, read-out: DIZ; how it was run: as §1
[4] = tested on: Fusarium oxysporum; experiment: Antimicrobial activity against Fusarium oxysporum MTCC 284 after 48 hrs by microdilution method; details: MTCC 284, 48 h
How it was run: (§2)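 The minimal inhibitory concentration was determined by dilution, alongside minimal bactericidal concentration for bacterial strains and minimal fungicidal concentration for fungal strains. Tests were run in six replicates, and the value is the mean of at least three determinations.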

[5] = tested on: Escherichia coli; experiment: Antimicrobial activity against Escherichia coli MTCC 724 at 100 ug/ml after 24 hrs by disc diffusion method; details: MTCC 724, 24 h, read-out: DIZ; how it was run: as §1
[6] = tested on: Staphylococcus aureus; experiment: Antimicrobial activity against Staphylococcus aureus MTCC 96 after 24 hrs by microdilution method; details: MTCC 96, 24 h; how it was run: as §2
[7] = tested on: Escherichia coli; experiment: Antimicrobial activity against Escherichia coli MTCC 724 after 24 hrs by microdilution method; details: MTCC 724, 24 h; how it was run: as §2
[8] = tested on: Staphylococcus aureus; experiment: Antimicrobial activity against Staphylococcus aureus MTCC 96 at 100 ug/ml after 24 hrs by disc diffusion method; details: MTCC 96, 24 h, read-out: DIZ; how it was run: as §1
[9] = tested on: Klebsiella pneumoniae; experiment: Antimicrobial activity against Klebsiella pneumoniae MTCC 3384 at 50 ug/ml after 24 hrs by disc diffusion method; details: MTCC 3384, 24 h, read-out: DIZ; how it was run: as §1
[10] = tested on: Escherichia coli; experiment: Antimicrobial activity against Escherichia coli MTCC 724 at 50 ug/ml after 24 hrs by disc diffusion method; details: MTCC 724, 24 h, read-out: DIZ; how it was run: as §1
[11] = tested on: Klebsiella pneumoniae; experiment: Antimicrobial activity against Klebsiella pneumoniae MTCC 3384 after 24 hrs by microdilution method; details: MTCC 3384, 24 h; how it was run: as §2
[12] = tested on: Fusarium verticillioides; experiment: Antimicrobial activity against Fusarium moniliforme MTCC 156 at 50 ug/ml after 48 hrs by disc diffusion method; details: MTCC 156, 48 h, read-out: DIZ; how it was run: as §1
[13] = tested on: Aspergillus flavus; experiment: Antimicrobial activity against Aspergillus flavus MTCC 873 after 48 hrs by microdilution method; details: MTCC 873, 48 h; how it was run: as §2
[14] = tested on: Fusarium oxysporum; experiment: Antimicrobial activity against Fusarium oxysporum MTCC 284 at 100 ug/ml after 48 hrs by disc diffusion method; details: MTCC 284, 48 h, read-out: DIZ; how it was run: as §1
[15] = tested on: Fusarium verticillioides; experiment: Antimicrobial activity against Fusarium moniliforme MTCC 156 after 48 hrs by microdilution method; details: MTCC 156, 48 h; how it was run: as §2
[16] = tested on: Aspergillus flavus; experiment: Antimicrobial activity against Aspergillus flavus MTCC 873 at 100 ug/ml after 48 hrs by disc diffusion method; details: MTCC 873, 48 h, read-out: DIZ; how it was run: as §1
[17] = tested on: Fusarium verticillioides; experiment: Antimicrobial activity against Fusarium moniliforme MTCC 156 at 100 ug/ml after 48 hrs by disc diffusion method; details: MTCC 156, 48 h, read-out: DIZ; how it was run: as §1
[18] = tested on: Klebsiella pneumoniae; experiment: Antimicrobial activity against Klebsiella pneumoniae MTCC 3384 at 100 ug/ml after 24 hrs by disc diffusion method; details: MTCC 3384, 24 h, read-out: DIZ; how it was run: as §1
[19] = tested on: Bacillus cereus; experiment: Antimicrobial activity against Bacillus cereus MTCC 8372 at 100 ug/ml after 24 hrs by disc diffusion method; details: MTCC 8372, 24 h, read-out: DIZ; how it was run: as §1
[20] = tested on: Aspergillus niger; experiment: Antimicrobial activity against Aspergillus niger MTCC 281 after 48 hrs by microdilution method; details: MTCC 281, 48 h; how it was run: as §2
[21] = tested on: Fusarium oxysporum; experiment: Antimicrobial activity against Fusarium oxysporum MTCC 284 at 50 ug/ml after 48 hrs by disc diffusion method; details: MTCC 284, 48 h, read-out: DIZ; how it was run: as §1
[22] = tested on: Bacillus cereus; experiment: Antimicrobial activity against Bacillus cereus MTCC 8372 at 50 ug/ml after 24 hrs by disc diffusion method; details: MTCC 8372, 24 h, read-out: DIZ; how it was run: as §1
[23] = tested on: Bacillus cereus; experiment: Antimicrobial activity against Bacillus cereus MTCC 8372 after 24 hrs by microdilution method; details: MTCC 8372, 24 h; how it was run: as §2
[24] = tested on: Staphylococcus aureus; experiment: Antimicrobial activity against Staphylococcus aureus MTCC 96 at 50 ug/ml after 24 hrs by disc diffusion method; details: MTCC 96, 24 h, read-out: DIZ; how it was run: as §1

| SMILES | zone of inhibition at 50 µg/mL [1] [mm] | zone of inhibition at 50 µg/mL [2] [mm] | zone of inhibition at 100 µg/mL [3] [mm] | MFC [4] [µg/mL] | MIC [4] [µg/mL] | zone of inhibition at 100 µg/mL [5] [mm] | MBC [6] [µg/mL] | MIC [6] [µg/mL] | MBC [7] [µg/mL] | MIC [7] [µg/mL] | zone of inhibition at 100 µg/mL [8] [mm] | zone of inhibition at 50 µg/mL [9] [mm] | zone of inhibition at 50 µg/mL [10] [mm] | MBC [11] [µg/mL] | MIC [11] [µg/mL] | zone of inhibition at 50 µg/mL [12] [mm] | MFC [13] [µg/mL] | MIC [13] [µg/mL] | zone of inhibition at 100 µg/mL [14] [mm] | MFC [15] [µg/mL] | also measured |
| --- | --- | --- | --- | --- | --- | --- | --- | --- | --- | --- | --- | --- | --- | --- | --- | --- | --- | --- | --- | --- | --- |
| COc1cc(-c2nn(-c3ccccc3)c(C)c2-c2nnc(-c3ccccc3)o2)cc(OC)c1OC | 10 | 6 | 20 | 290 (≈ 619 µM) | 40 (≈ 85.4 µM) | 17 | 155 (≈ 331 µM) | 20 (≈ 42.7 µM) | 170 (≈ 363 µM) | 25 (≈ 53.4 µM) | 26 | 6 | 12 | 175 (≈ 374 µM) | 25 (≈ 53.4 µM) | 5 | 275 (≈ 587 µM) | 45 (≈ 96 µM) | 10 | 300 (≈ 640 µM) | MIC [15]: 55 µg/mL (≈ 117 µM); zone of inhibition at 100 µg/mL [16]: 12 mm; zone of inhibition at 100 µg/mL [17]: 10 mm; zone of inhibition at 100 µg/mL [18]: 10 mm; zone of inhibition at 100 µg/mL [19]: 22 mm; MFC [20]: 220 µg/mL (≈ 470 µM); MIC [20]: 30 µg/mL (≈ 64 µM); zone of inhibition at 50 µg/mL [21]: 8 mm; zone of inhibition at 50 µg/mL [22]: 11 mm; MBC [23]: 160 µg/mL (≈ 342 µM); MIC [23]: 20 µg/mL (≈ 42.7 µM); zone of inhibition at 50 µg/mL [24]: 10 mm |
| Cc1c(-c2nnc(-c3ccc([N+](=O)[O-])cc3)o2)c(-c2ccccc2)nn1-c1ccccc1 | 2 | 3 | 11 | 275 (≈ 649 µM) | 40 (≈ 94.5 µM) | 20 | 190 (≈ 449 µM) | 25 (≈ 59 µM) | 180 (≈ 425 µM) | 25 (≈ 59 µM) | 10 | 7 | 11 | 185 (≈ 437 µM) | 25 (≈ 59 µM) | 6 | 290 (≈ 685 µM) | 55 (≈ 130 µM) | 8 | 290 (≈ 685 µM) | MIC [15]: 50 µg/mL (≈ 118 µM); zone of inhibition at 100 µg/mL [16]: 12 mm; zone of inhibition at 100 µg/mL [17]: 8 mm; zone of inhibition at 100 µg/mL [18]: 10 mm; zone of inhibition at 100 µg/mL [19]: 14 mm; MFC [20]: 280 µg/mL (≈ 661 µM); MIC [20]: 45 µg/mL (≈ 106 µM); zone of inhibition at 50 µg/mL [21]: 6 mm; zone of inhibition at 50 µg/mL [22]: 6 mm; MBC [23]: 200 µg/mL (≈ 472 µM); MIC [23]: 25 µg/mL (≈ 59 µM); zone of inhibition at 50 µg/mL [24]: 5 mm |
| Cc1c(C(=O)NN)c(-c2ccccc2)nn1-c1ccccc1 | 2 | 2 | 8 | 270 (≈ 924 µM) | 45 (≈ 154 µM) | 11 | 250 (≈ 855 µM) | 40 (≈ 137 µM) | 240 (≈ 821 µM) | 35 (≈ 120 µM) | 9 | 5 | 9 | 230 (≈ 787 µM) | 35 (≈ 120 µM) | 4 | 275 (≈ 941 µM) | 40 (≈ 137 µM) | 8 | 280 (≈ 958 µM) | MIC [15]: 50 µg/mL (≈ 171 µM); zone of inhibition at 100 µg/mL [16]: 6 mm; zone of inhibition at 100 µg/mL [17]: 6 mm; zone of inhibition at 100 µg/mL [18]: 8 mm; zone of inhibition at 100 µg/mL [19]: 6 mm; MFC [20]: 260 µg/mL (≈ 889 µM); MIC [20]: 45 µg/mL (≈ 154 µM); zone of inhibition at 50 µg/mL [21]: 3 mm; zone of inhibition at 50 µg/mL [22]: 4 mm; MBC [23]: 260 µg/mL (≈ 889 µM); MIC [23]: 40 µg/mL (≈ 137 µM); zone of inhibition at 50 µg/mL [24]: 2 mm |
